Reference: ChEMBL document CHEMBL1781884, “Design, synthesis, and structure-activity relationship of tropane muscarinic acetylcholine receptor antagonists” (J Med Chem, 2009)

What was measured:
[1] = target: T1, Muscarinic acetylcholine receptor M3 (Homo sapiens, UniProt P20309); experiment: Antagonist activity against human M3 receptor expressed in CHO cells assessed as inhibition of acetylcholine-induced calcium mobilization by FLIPR; format: functional, cell-based; details: for Kb: read-out: pA2 (converted)
[2] = system: Mus musculus; experiment: Inhibition of methacholine-induced bronchoconstriction in dosed BALB/c mouse assessed as respiratory values at 50 ug, intranasal at 24 hrs; format: functional
[3] = system: Mus musculus; experiment: Inhibition of methacholine-induced bronchoconstriction in dosed BALB/c mouse assessed as respiratory values at 5 ug, intranasal at 24 hrs; format: functional
[4] = system: Mus musculus; experiment: Bronchorelaxant activity in intranasally dosed BALB/c mouse bronchus assessed as inhibition of methacholine-induced contraction; format: functional
[5] = species on record: Mus musculus; experiment: Bronchorelaxant activity in methacholine-induced BALB/c mouse bronchus contraction model assessed as time to 50% loss of maximum protection at 5 ug, intranasally; format: functional
In short: (§1)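 Balb/C mice (n = 4 per group) dosed intranasally (50 μL, 10% DMSO vehicle); challenged 0.25-48 h later with 30 mg/mL methacholine aerosol for 2 min; Penh recorded over next 5 min, as ratio of post-drug to pre-drug Penh; duration taken as time to 50% loss of maximum protection.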

[6] = Systemic plasma clearance in rat at 2.8 mg/kg, iv; format: ADME, organism-based; parameters: dose 2.8 mg/kg, route intravenous
[7] = target: T2, Muscarinic acetylcholine receptor M1 (Homo sapiens, UniProt P11229); experiment: Displacement of [3H]N-methyl Scopolamine from human muscarinic M1 receptor expressed in CHO cells by scintillation proximity assay; format: cell-based
T2 sequence (P11229 whole entry): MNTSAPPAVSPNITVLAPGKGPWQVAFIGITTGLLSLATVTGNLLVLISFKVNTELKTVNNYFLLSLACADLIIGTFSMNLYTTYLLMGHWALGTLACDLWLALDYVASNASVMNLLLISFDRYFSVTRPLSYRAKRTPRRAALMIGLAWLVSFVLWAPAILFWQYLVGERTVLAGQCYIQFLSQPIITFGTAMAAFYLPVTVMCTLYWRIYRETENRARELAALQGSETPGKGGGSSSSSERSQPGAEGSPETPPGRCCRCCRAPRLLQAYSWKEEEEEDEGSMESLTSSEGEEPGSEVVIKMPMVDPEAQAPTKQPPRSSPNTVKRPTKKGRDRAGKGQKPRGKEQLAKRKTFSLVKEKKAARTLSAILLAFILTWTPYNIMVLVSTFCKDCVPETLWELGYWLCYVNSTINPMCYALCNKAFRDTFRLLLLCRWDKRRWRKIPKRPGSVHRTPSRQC
In short: (§2)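 Scintillation proximity binding on membranes from CHO cells expressing human M1, M2 or M3 receptor, competing against 0.5 nM [3H]-N-methylscopolamine; Ki reported, mean of two or more independent assays.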

[8] = target: T3, Muscarinic acetylcholine receptor M2 (Homo sapiens, UniProt P08172); experiment: Displacement of [3H]N-methyl Scopolamine from human muscarinic M2 receptor expressed in CHO cells by scintillation proximity assay; format: cell-based; in short: as §2
T3 sequence (P08172 whole entry): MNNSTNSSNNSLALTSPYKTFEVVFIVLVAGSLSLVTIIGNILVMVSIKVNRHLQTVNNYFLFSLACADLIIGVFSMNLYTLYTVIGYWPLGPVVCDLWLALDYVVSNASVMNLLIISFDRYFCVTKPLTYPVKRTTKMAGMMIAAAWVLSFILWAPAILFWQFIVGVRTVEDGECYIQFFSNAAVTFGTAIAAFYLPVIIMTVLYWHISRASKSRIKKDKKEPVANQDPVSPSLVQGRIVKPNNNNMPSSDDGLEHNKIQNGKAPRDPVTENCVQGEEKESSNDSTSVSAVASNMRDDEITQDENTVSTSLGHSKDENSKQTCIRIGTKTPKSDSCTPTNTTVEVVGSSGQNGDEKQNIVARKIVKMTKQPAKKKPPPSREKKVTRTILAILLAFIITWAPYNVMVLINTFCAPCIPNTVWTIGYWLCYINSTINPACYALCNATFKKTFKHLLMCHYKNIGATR

[9] = target: T1, Muscarinic acetylcholine receptor M3; experiment: Displacement of [3H]N-methyl Scopolamine from human muscarinic M3 receptor expressed in CHO cells by scintillation proximity assay; format: cell-based; in short: as §2
[10] = target: T1, Muscarinic acetylcholine receptor M3; experiment: Antagonist activity at human muscarinic M3 receptor in human bronchus assessed as potency against carbachol-induced contraction; format: functional; details: read-out: pA2 (converted)
In short: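 Human bronchial strips (primary, secondary or tertiary airways, obtained at autopsy) mounted in organ baths on force-displacement transducers; preincubated 2 h with antagonist, then given increasing carbachol concentrations; potency expressed as pA2.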

[11] = target: T1, Muscarinic acetylcholine receptor M3; experiment: Antagonist activity at human muscarinic M3 receptor in human bronchus assessed as reversal time for 50% of carbachol-induced contraction to return to maximum relaxation at 10 nM; format: functional
In short: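 Human bronchial strips from primary, secondary or tertiary airways (autopsy) in organ baths on force-displacement transducers; preincubated 2 h with antagonist at 10 nM, then contracted with increasing carbachol. Antagonist then washed out, tissue superfused with carbachol-containing buffer and tension recovery followed over time; value is minutes to 50% reversal of antagonist blockade (Off t50).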

[12] = (§3) Oral bioavailability in rat at 5.8 mg/kg; format: ADME, organism-based; details: in vivo
In short: (§4)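 Rat oral dosing at 5.8 mg/kg; percent bioavailability determined from plasma levels, individual animal values listed because of variability.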

[13] = Systemic plasma clearance in rat at 2.5 mg/kg, iv; format: ADME, organism-based; parameters: dose 2.5 mg/kg, route intravenous
[14] = species on record: Mus musculus; experiment: Bronchorelaxant activity in methacholine-induced BALB/c mouse bronchus contraction model assessed as time to 50% loss of maximum protection at 0.5 ug, intranasally; format: functional; in short: as §1
[15] = system: Rattus norvegicus; experiment: as §3; format: ADME, organism-based; details: in vivo, BLD = below limit of detection; in short: as §4

Row | SMILES | IC50 [1] | Kb [1] | further results
1 | CCC(O)(C[C@H]1C[C@H]2CC[C@@H](C1)N2C)c1ccccc1 (some centres not stated) | 135 nM | – | –
2 | CN1[C@@H]2CC[C@H]1C[C@@H](CC(O)(c1ccccc1)c1ccccn1)C2 (some centres not stated) | 19 nM | – | –
3 | C[N+]1(C)[C@@H]2CC[C@H]1C[C@@H](CC(O)(c1cccc(F)c1)c1cccc(F)c1)C2 | 11 nM | 10 nM | –
4 | COc1ccccc1C(O)(C[C@H]1C[C@H]2CC[C@@H](C1)[N+]2(C)C)c1ccccc1OC | > 10000 nM | – | –
5 | C[N+]1(C)[C@@H]2CC[C@H]1C[C@@H](CC(O)(c1ccccc1)c1ccccc1)C2.[Br-] | – | – | inhibition (INH) [2]: 62%
6 | C[N+]1(C)[C@@H]2CC[C@H]1C[C@@H](CC(O)(c1cccs1)c1cccs1)C2.[Br-] | < 10 nM | 2.51 nM | inhibition (INH) [3]: 19%
7 | C[N+]1(C)[C@@H]2CC[C@H]1C[C@@H](CC(O)(c1cccc(Cl)c1)c1cccc(Cl)c1)C2 | 25 nM | – | –
8 | C[N+]1(C)[C@@H]2CC[C@H]1C[C@@H](CC(CO)(c1ccccc1)c1ccccc1)C2 | – | 3.98 nM | –
9 | Cc1cc(C(O)(C[C@H]2C[C@H]3CC[C@@H](C2)[N+]3(C)C)c2csc(C)c2)cs1 | 65 nM | – | –
10 | C[N+]1(C)[C@@H]2CC[C@H]1C[C@@H](C=C(c1cccs1)c1cccs1)C2.[Br-] | < 10 nM | 0.1 nM | ED50 [4]: 0.2 µg; Time [5]: 24 h; clearance [6]: 85 mL/min/kg; inhibition (INH) [3]: 72%; Ki [7]: 0.38 nM; Ki [8]: 0.73 nM; Ki [9]: 0.45 nM; Kb [10]: 1 nM; TIME [11]: 0.983 h; bioavailability [12]: 2.4%
11 | CN1[C@@H]2CC[C@H]1C[C@@H](CC(C(N)=O)(c1ccccc1)c1ccccc1)C2 | < 10 nM | 0.1 nM | inhibition (INH) [3]: >10%
12 | CN1[C@@H]2CC[C@H]1C[C@@H](CC(O)(c1ccccc1)c1ccccc1)C2 | 973 nM | – | inhibition (INH) [2]: >10%
13 | C[N+]1(C)[C@@H]2CCC[C@H]1C[C@@H](CC(O)(c1cccs1)c1cccs1)C2.[I-] | < 10 nM | 2 nM | inhibition (INH) [3]: 44%
14 | CN1[C@@H]2CC[C@H]1C[C@@H](CCC(O)(c1ccccc1)c1ccccc1)C2 | 134 nM | – | –
15 | C[N+]1(C)[C@@H]2CC[C@H]1C[C@@H](CC(C#N)(c1ccccc1)c1ccccc1)C2.[Br-] | – | – | ED50 [4]: 0.01 µg; clearance [13]: 74 mL/min/kg; Ki [8]: 0.17 nM; Ki [9]: 0.06 nM; Kb [10]: 0.1 nM; TIME [11]: 1.42 h; Time [14]: >24 h; F [15]: BLD
16 | Cc1c(F)cccc1C(O)(C[C@H]1C[C@H]2CC[C@@H](C1)[N+]2(C)C)c1cccc(F)c1C | 65 nM | – | –

Row | SMILES | IC50 [1] | Kb [1] | further results
17 | COc1ccc(C(O)(C[C@H]2C[C@H]3CC[C@@H](C2)[N+]3(C)C)c2ccc(OC)cc2)cc1 | > 10000 nM | – | –
18 | C[N+]1(C)[C@@H]2CC[C@H]1C[C@@H](CC(O)(c1ccc(F)c(F)c1)c1ccc(F)c(F)c1)C2 | 290 nM | – | –
19 | C[N+]1(C)[C@@H]2CC[C@H]1C[C@@H](CC(O)(c1cc(F)cc(F)c1)c1cc(F)cc(F)c1)C2 | 112 nM | – | –
20 | C[N+]1(C)[C@@H]2CC[C@H]1C[C@@H](CC(O)(c1ccc(Cl)cc1)c1ccc(Cl)cc1)C2 | 74 nM | – | –
21 | CN1[C@@H]2CC[C@H]1C[C@@H](CC(O)(c1cccs1)c1cccs1)C2 | < 10 nM | 2.51 nM | inhibition (INH) [2]: >10%
22 | Cc1ccccc1C(=C[C@H]1C[C@H]2CC[C@@H](C1)[N+]2(C)C)c1ccccc1C.[Br-] | < 10 nM | 0.1 nM | inhibition (INH) [3]: 91%
23 | CN1[C@@H]2CC[C@H]1C[C@@H](CC(C#N)(c1ccccc1)c1ccccc1)C2 | – | 0.316 nM | –
24 | C[N+]1(C)[C@@H]2CC[C@H]1C[C@@H](C=C(c1ccccc1)c1ccccc1)C2.[Br-] | < 10 nM | 5.01 nM | inhibition (INH) [2]: 76%
25 | C[N+]1(C)[C@@H]2CCC[C@H]1C[C@H](CC(O)(c1ccccc1)c1ccccc1)C2.[Br-] | < 10 nM | 1.58 nM | inhibition (INH) [3]: 34%
26 | Cc1ccc(F)cc1C(O)(C[C@H]1C[C@H]2CC[C@@H](C1)[N+]2(C)C)c1cc(F)ccc1C | 37 nM | – | –
27 | Cc1ccccc1C(O)(C[C@H]1C[C@H]2CC[C@@H](C1)[N+]2(C)C)c1ccccc1C.[Br-] | 10 nM | 5.01 nM | inhibition (INH) [3]: 34%
28 | C[N+]1(C)[C@@H]2CC[C@H]1C[C@@H](CC(O)(c1ccsc1)c1ccsc1)C2 | 17 nM | – | –
29 | CN1[C@@H]2CC[C@H]1C[C@@H](C(O)(c1ccccc1)c1ccccc1)C2 | 1500 nM | – | –
30 | Cc1ccccc1C(O)(C[C@H]1C[C@H]2CCC[C@@H](C1)[N+]2(C)C)c1ccccc1C | 23 nM | – | –
31 | C[N+]1(C)[C@@H]2CC[C@H]1C[C@@H](CC(C(N)=O)(c1ccccc1)c1ccccc1)C2.[I-] | < 10 nM | 0.126 nM | inhibition (INH) [3]: 90%
32 | C[N+]1(C)[C@@H]2CCC[C@H]1C[C@H](C=C(c1cccs1)c1cccs1)C2.[Br-] | < 10 nM | 1 nM | inhibition (INH) [3]: 49%
